System: Fibroblast
Assay: Multiplex assay against human fibroblast
Format: toxicity, cell-based
Summary of the method: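 Live cells were stained at seeding with Hoechst33342, BioTracker Green Microtubule Cytoskeleton Dye, MitoTracker Red and Annexin V Alexa Fluor 680. Following compound addition, they were imaged on a CQ1 microscope at 37°C and 5% CO2 and gated by CellPathfinder machine learning into Hoechst high-intensity objects or normal cells, with normal cells split into healthy, pyknosed or fragmented nuclei and pyknosed cells into mitotic or apoptotic. Tubulin, mitochondrial-mass and membrane-permeability phenotypes are per cents of healthy-nucleus cells.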

[1] = 12 h, 1 µM, compound concentration 1 uM, replicate 1
[2] = 12 h, 1 µM, compound concentration 1 uM, replicate 2
[3] = 12 h, 10 µM, compound concentration 10 uM, replicate 1
[4] = 12 h, 10 µM, compound concentration 10 uM, replicate 2
[5] = 24 h, 1 µM, compound concentration 1 uM, replicate 1
[6] = 24 h, 1 µM, compound concentration 1 uM, replicate 2
[7] = 24 h, 10 µM, compound concentration 10 uM, replicate 1
[8] = 24 h, 10 µM, compound concentration 10 uM, replicate 2
[9] = 48 h, 1 µM, compound concentration 1 uM, replicate 1
[10] = 48 h, 1 µM, compound concentration 1 uM, replicate 2
[11] = 48 h, 10 µM, compound concentration 10 uM, replicate 1
[12] = 48 h, 10 µM, compound concentration 10 uM, replicate 2

SMILES: CN(c1cc(C(F)(F)F)nc(OCCC(=O)O)n1)c1cccc2c1CCC2
- Population Apoptotic (%) [1]: 70%
- Population Fragmented Nuclei (%) [1]: 18%
- Population Healthy Nuclei (%) [1]: 47%
- Population Hoechst High Intensity Objects (%) [1]: 11%
- Population Membrane Permeable-Phenotype (%) [1]: 17%
- Population Mitochondria Different-Phenotype (%) [1]: 6%
- Population Mitotic Cells (%) [1]: 29%
- Population Normal (%) [1]: 88%
- Population Pyknosed Nuclei (%) [1]: 33%
- Population Tubulin-Different-Phenotype (%) [1]: 27%
- Total Cell Count [1]: 136
- Population Apoptotic (%) [2]: 0%
- Population Fragmented Nuclei (%) [2]: 9%
- Population Healthy Nuclei (%) [2]: 80%
- Population Hoechst High Intensity Objects (%) [2]: 12%
- Population Membrane Permeable-Phenotype (%) [2]: 4%
- Population Mitochondria Different-Phenotype (%) [2]: 20%
- Population Mitotic Cells (%) [2]: 100%
- Population Normal (%) [2]: 87%
- Population Pyknosed Nuclei (%) [2]: 9%
- Population Tubulin-Different-Phenotype (%) [2]: 28%
- Total Cell Count [2]: 65
- Population Apoptotic (%) [3]: 61%
- Population Fragmented Nuclei (%) [3]: 23%
- Population Healthy Nuclei (%) [3]: 49%
- Population Hoechst High Intensity Objects (%) [3]: 11%
- Population Membrane Permeable-Phenotype (%) [3]: 25%
- Population Mitochondria Different-Phenotype (%) [3]: 6%
- Population Mitotic Cells (%) [3]: 38%
- Population Normal (%) [3]: 88%
- Population Pyknosed Nuclei (%) [3]: 27%
- Population Tubulin-Different-Phenotype (%) [3]: 26%
- Total Cell Count [3]: 172
- Population Apoptotic (%) [4]: 0%
- Population Fragmented Nuclei (%) [4]: 13%
- Population Healthy Nuclei (%) [4]: 86%
- Population Hoechst High Intensity Objects (%) [4]: 14%
- Population Membrane Permeable-Phenotype (%) [4]: 4%
- Population Mitochondria Different-Phenotype (%) [4]: 10%
- Population Mitotic Cells (%) [4]: 0%
- Population Normal (%) [4]: 85%
- Population Pyknosed Nuclei (%) [4]: 0%
- Population Tubulin-Different-Phenotype (%) [4]: 30%
- Total Cell Count [4]: 71
- Population Apoptotic (%) [5]: 54%
- Population Fragmented Nuclei (%) [5]: 26%
- Population Healthy Nuclei (%) [5]: 46%
- Population Hoechst High Intensity Objects (%) [5]: 11%
- Population Membrane Permeable-Phenotype (%) [5]: 28%
- Population Mitochondria Different-Phenotype (%) [5]: 7%
- Population Mitotic Cells (%) [5]: 45%
- Population Normal (%) [5]: 88%
- Population Pyknosed Nuclei (%) [5]: 27%
- Population Tubulin-Different-Phenotype (%) [5]: 30%
- Total Cell Count [5]: 129
- Population Apoptotic (%) [6]: 0%
- Population Fragmented Nuclei (%) [6]: 4%
- Population Healthy Nuclei (%) [6]: 95%
- Population Hoechst High Intensity Objects (%) [6]: 8%
- Population Membrane Permeable-Phenotype (%) [6]: 2%
- Population Mitochondria Different-Phenotype (%) [6]: 13%
- Population Mitotic Cells (%) [6]: 0%
- Population Normal (%) [6]: 91%
- Population Pyknosed Nuclei (%) [6]: 0%
- Total Cell Count [6]: 68
- Population Apoptotic (%) [7]: 56%
- Population Fragmented Nuclei (%) [7]: 14%
- Population Healthy Nuclei (%) [7]: 60%
- Population Hoechst High Intensity Objects (%) [7]: 7%
- Population Membrane Permeable-Phenotype (%) [7]: 21%
- Population Mitochondria Different-Phenotype (%) [7]: 3%
- Population Mitotic Cells (%) [7]: 43%
- Population Normal (%) [7]: 92%
- Population Pyknosed Nuclei (%) [7]: 25%
- Population Tubulin-Different-Phenotype (%) [7]: 34%
- Total Cell Count [7]: 198
- Population Apoptotic (%) [8]: 0%
- Population Fragmented Nuclei (%) [8]: 13%
- Population Healthy Nuclei (%) [8]: 81%
- Population Hoechst High Intensity Objects (%) [8]: 13%
- Population Membrane Permeable-Phenotype (%) [8]: 3%
- Population Mitochondria Different-Phenotype (%) [8]: 13%
- Population Mitotic Cells (%) [8]: 100%
- Population Normal (%) [8]: 86%
- Population Pyknosed Nuclei (%) [8]: 5%
- Population Tubulin-Different-Phenotype (%) [8]: 44%
- Total Cell Count [8]: 79
- Population Apoptotic (%) [9]: 51%
- Population Fragmented Nuclei (%) [9]: 35%
- Population Healthy Nuclei (%) [9]: 41%
- Population Hoechst High Intensity Objects (%) [9]: 20%
- Population Membrane Permeable-Phenotype (%) [9]: 32%
- Population Mitochondria Different-Phenotype (%) [9]: 2%
- Population Mitotic Cells (%) [9]: 48%
- Population Normal (%) [9]: 79%
- Population Pyknosed Nuclei (%) [9]: 23%
- Population Tubulin-Different-Phenotype (%) [9]: 38%
- Total Cell Count [9]: 147
- Population Apoptotic (%) [10]: 33%
- Population Fragmented Nuclei (%) [10]: 19%
- Population Healthy Nuclei (%) [10]: 76%
- Population Hoechst High Intensity Objects (%) [10]: 10%
- Population Membrane Permeable-Phenotype (%) [10]: 16%
- Population Mitochondria Different-Phenotype (%) [10]: 0%
- Population Mitotic Cells (%) [10]: 66%
- Population Normal (%) [10]: 90%
- Population Pyknosed Nuclei (%) [10]: 4%
- Population Tubulin-Different-Phenotype (%) [10]: 30%
- Total Cell Count [10]: 80
- Population Apoptotic (%) [11]: 54%
- Population Fragmented Nuclei (%) [11]: 25%
- Population Healthy Nuclei (%) [11]: 67%
- Population Hoechst High Intensity Objects (%) [11]: 14%
- Population Membrane Permeable-Phenotype (%) [11]: 14%
- Population Mitochondria Different-Phenotype (%) [11]: 3%
- Population Mitotic Cells (%) [11]: 45%
- Population Normal (%) [11]: 85%
- Population Pyknosed Nuclei (%) [11]: 7%
- Population Tubulin-Different-Phenotype (%) [11]: 19%
- Total Cell Count [11]: 175
- Population Apoptotic (%) [12]: 40%
- Population Fragmented Nuclei (%) [12]: 22%
- Population Healthy Nuclei (%) [12]: 73%
- Population Hoechst High Intensity Objects (%) [12]: 10%
- Population Membrane Permeable-Phenotype (%) [12]: 15%
- Population Mitochondria Different-Phenotype (%) [12]: 4%
- Population Mitotic Cells (%) [12]: 60%
- Population Normal (%) [12]: 89%
- Population Pyknosed Nuclei (%) [12]: 4%
- Population Tubulin-Different-Phenotype (%) [12]: 34%
- Total Cell Count [12]: 125

Source: ChEMBL document CHEMBL4689842, “EUbOPEN Chemogenomics Library wave 1” (2021)
